The source of these data is publication PMC4277744 (European journal of medicinal chemistry, 2014).

Read-outs that look alike come from different tables or passages of the source.

Data set [1] in a line: Stability of ninhydrin adduct in aqueous buffer monitored by 1H NMR. The data set is classed as physicochemical. To be noted: after one hour, pH 8, D2O, 10 mM phosphate buffer.
For data set [2] the following is noted: cited from earlier work.
The target in another data set is CH1 domain of p300 (Homo sapiens, UniProt Q09472). The data set is described as follows: Fluorescence-based assay for release of Zn. The data set is classed as biochemical. To be noted: high basal levels of Zn(II), poorer resolution.
CH1 domain of p300, sequence (Q09472 331-417 limits assumed): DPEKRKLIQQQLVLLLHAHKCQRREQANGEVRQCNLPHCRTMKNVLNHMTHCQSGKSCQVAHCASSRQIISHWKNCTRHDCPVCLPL
The target of data set [3] is T1, catalytic domain of KDM4A (Homo sapiens, UniProt O75164).
T1 sequence (O75164 142-308 limits assumed): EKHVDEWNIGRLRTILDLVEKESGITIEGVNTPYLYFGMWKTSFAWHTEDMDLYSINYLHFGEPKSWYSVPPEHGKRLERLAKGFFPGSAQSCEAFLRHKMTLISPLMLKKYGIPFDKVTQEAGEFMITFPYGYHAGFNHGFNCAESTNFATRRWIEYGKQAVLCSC
The data set is described as follows: Fluorescence-based. The data set is classed as biochemical. The following applies: FluoZin-3 dye measures unbound zinc; ebselen positive control.

Data set [4] has as its system HeLa cell. The data set is described as follows: HeLa cell viability assay. The following applies: after 48 h.
In data set [5] the target is HIF-1α (785-826)/p300 CH1 domain (323-423) (Homo sapiens, UniProt Q09472). The data set is described as follows: ELISA competition assay for disrupting HIF-1α/p300 binding. To be noted: read-out: IC50, HIF-1α/p300 interaction, 1% DMSO. A digest of the protocol:
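Assay wells held 1% DMSO. Each determination ran in triplicate and is reported with ±SD.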

The test system of data set [6] is HeLa cell.
The next data set addresses p300 CH1 (Homo sapiens) (UniProt Q09472). To be noted: cited from earlier work.

HIF-1α C-TAD, sequence (Q16665 783-826): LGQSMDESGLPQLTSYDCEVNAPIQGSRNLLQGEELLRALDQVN
HIF-1α (785-826)/p300 CH1 domain (323-423), sequence (Q09472 323-423): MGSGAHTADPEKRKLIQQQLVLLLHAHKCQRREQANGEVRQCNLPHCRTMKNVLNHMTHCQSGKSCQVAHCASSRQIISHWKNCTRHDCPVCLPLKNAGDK
p300 CH1 (Homo sapiens), sequence (Q09472 331-417): as the sequence (Q09472 331-417 limits assumed) above

For the molecule `O=C(NC1(O)C(=O)c2ccccc2C1=O)c1ccccn1` [compound 5, N-(2-Hydroxy-1,3-dioxo-2,3-dihydro-1H-inden-2-yl)picolinamide], in data set [1], the “hydrolysis to picolinamide and ninhydrin 23” value is 80%.

For the molecule `O=C1c2ccccc2C(=O)c2ccccc21` [compound 7, anthraquinone], the “half wave potential (E1/2)” value in data set [2] is recorded as -1.26 V.

On to `O=C1C=CC(=O)c2ccccc21` [compound 8, naphthoquinone], for which, at CH1 domain of p300, the “Zn(II) ion release from CH1 domain of p300” value was “dose- and time-dependent increases in fluorescence”. In addition, the “Zn(II) ion ejection from KDM4A” value in data set [3] was “caused Zn(II) ion loss”. Further, in the data set with HeLa cell [4], the “cytotoxicity in HeLa cell viability assay” value (shortened to “cytotoxicity”) is “significant dose-dependent cytotoxicity”. In addition, the “half wave potential (E1/2)” value in data set [2] was -1.03 V.

`c1ccc(SSc2ccccn2)nc1` [compound 13, Dipyridyldisulfide]: the IC50 in data set [5] is roughly 100 µM.

Regarding `O=C(NC1(O)C(=O)c2ccccc2C1=O)c1cccnc1` [compound 16, N-(2-Hydroxy-1,3-dioxo-2,3-dihydro-1H-inden-2-yl)nicotinamide], in data set [3], the “Zn(II) ion ejection from KDM4A” value is given as “caused Zn(II) ion loss”.

`O=C(NN1C(=O)c2ccccc2C1=O)c1ccccc1` [compound 21, N-(1,3-Dioxoisoindolin-2-yl)benzamide]: the “cytotoxicity” value with HeLa cell [6] is recorded as “not cytotoxic”.

In the case of `O=C1c2ccccc2C(=O)C1(O)O` [compound 23, ninhydrin], on CH1 domain of p300, the “Zn(II) ion release from CH1 domain of p300” value was “dose- and time-dependent increases in fluorescence”. Also, the “Zn(II) ion ejection from KDM4A” value in data set [3] was “caused Zn(II) ion loss”. Also, in the data set with HeLa cell [6], the “cytotoxicity” value is listed as “significant dose-dependent cytotoxicity”.

With HIF-1α C-TAD (from UniProt Q16665), the Kd with p300 CH1 (Homo sapiens) is 7 nM.
